# Experimental data pooled from the literature.
# Compare with care: the assays were run in different laboratories.
# Host: human
SMILES,sample,route,dose,notes,quantity,result
Cn1cc(-c2cnc3cnn(S(=O)(=O)c4cnc5ccc(-c6cnn(C)c6)cn45)c3c2)cn1,plasma,oral,300 mg,"single dose, fasted, healthy volunteers",CL/F,12.8 L/h
Cc1ccc(C(=O)N(CCCN)[C@@H](c2oc3cc(Cl)ccc3c(=O)c2Cc2ccccc2)C(C)C)cc1,plasma,intravenous,5 mg/m²,"single dose, patients, infusion",clearance,20.5 mL/min
c1cnc2ccc(Nc3nc(NC4CC4)c4nc[nH]c4n3)cc2c1,plasma,oral,400 mg/m²,patients,CL/F,115 L/h
CCNCCCNC/C=C\CNCCCNCC,plasma,intravenous,50 mg,"patients, infusion",clearance,10500 mL/min
OC[C@H]1O[C@@H](c2ccc(Cl)c(Cc3ccc(O[C@H]4CCOC4)cc3)c2)[C@H](O)[C@@H](O)[C@@H]1O,urine,oral,100 mg,single dose,renal clearance,15 mL/min
CS(=O)(=O)CCC#N,plasma,oral,100 mg,"single dose, fasted",CL/F,0.018 L/h/kg
CCOc1ccc(Cc2cc([C@@H]3O[C@H](CO)[C@@H](O)[C@H](O)[C@H]3O)ccc2Cl)cc1,plasma,oral,,"multiple doses, steady state",CL/F,21.1 L/h
COc1cc(C(=O)NC2CCN(C)CC2)c(F)cc1Nc1ncc(C(F)(F)F)c(Oc2cccc3c2C(=O)N(C)C3)n1,plasma,oral,100 mg,"multiple doses, once daily, patients",CL/F,10.4 L/h
